This is an account of results in PubChem BioAssay AID685 (PCMD, 2007).

This experiment can be described thus: S. cerevisiae growth inhibition, turbidity – wild-type and eIF2Bepsilon R284H mutant, A595, cytotoxicity control for eIF2B function restoration project, primary screen (AID 685).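 Further: 0% = untreated cell controls and 100% = YPD media blanks without cells.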 The settings on record: 16 h, stronger effect = higher value, screened at 25 µM (by protocol). The essentials: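 System: S. cerevisiae wild-type or eIF2Bepsilon-R284H mutant strain; times: 16 h growth with compound, 30 °C; signal: absorbance at 595 nm (turbidity); measure: growth inhibition (%) versus cell controls and blanks; compound: 25 µM single dose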

Setting [1] is: S. cerevisiae eIF2Bepsilon-R284H mutant growth.

About 80 (0.3%) of roughly 30,000 compounds were called active.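 How the source made its calls: active means mutant and wild-type yeast strains alike exhibit over 30% growth inhibition; inconclusive means a strain exceeds 50% while the second remains under 30%; inactive means the rest.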 Many of the other results were omitted from the sample, so actives are more common in it than they were.

As for `COC(=O)c1ccc(Cc2ccccc2)o1`, the growth inhibition is 19.4% under setting [1] and 10% (inactive) (S. cerevisiae wild-type growth).

For `CC(=O)c1cccc(NC(=O)Nc2ccc(C)cc2)c1`, the growth inhibition by setting is: under setting [1], 12.5%; (S. cerevisiae wild-type growth) -4.69% (inactive).

Turning to `COc1ccccc1NC(=O)C1CCCN(c2cc(C)nc3ncnn23)C1` (stereo unspecified), the growth inhibition was -7.89% under setting [1] and 2.42% (inactive) (S. cerevisiae wild-type growth).

With `C=CCNC(=O)c1ccc(C)c(Br)c1`, the growth inhibition is 0% under setting [1] and 6.76% (inactive) (S. cerevisiae wild-type growth).

For the compound `C/C(=N\NC(=O)c1nc(C)cc(C)n1)c1ccccc1`, the growth inhibition is 24.3% under setting [1] and 15.2% (inactive) (S. cerevisiae wild-type growth).

`N#Cc1c(/N=C/N2CCCC2)oc(-c2ccccc2)c1-c1ccccc1`: the growth inhibition runs as follows: under setting [1], 7.69%; (S. cerevisiae wild-type growth) -15.7% (inactive).

For the compound `O=S(=O)(NCCOc1cccc2cccnc12)c1ccc(F)cc1`, the growth inhibition runs as follows: under setting [1], 0%; (S. cerevisiae wild-type growth) -11.7% (inactive).

For `OC(CNCC1CCCO1)Cn1c2ccc(Br)cc2c2cc(Br)ccc21` (stereo unspecified), the growth inhibition under setting [1] was found to be 100% and the growth inhibition (S. cerevisiae wild-type growth) is 86.7% (active).

On to `Cc1cc(C)n(-c2ccc(Cl)c(C(=O)O)n2)n1`, for which the growth inhibition under setting [1] is -10% and the growth inhibition (S. cerevisiae wild-type growth) was 22.7% (inactive).

As for `COc1ccc(CCNC(=O)CN(c2ccccc2)S(C)(=O)=O)cc1OC`, the growth inhibition by setting is: under setting [1], 12.8%; (S. cerevisiae wild-type growth) 18.3% (inactive).

In the case of `COc1cccc2c1OCC1COc3c(c(=O)n(C)c(=O)n3C)C21` (stereo unspecified), the growth inhibition reads like this: under setting [1], 8.33%; (S. cerevisiae wild-type growth) 14.8% (inactive).

Consider `Cc1cccc(S(=O)(=O)CC(=O)Nc2nc(-c3ccccc3)cs2)c1`, for which the growth inhibition is, setting by setting: under setting [1], 10%; (S. cerevisiae wild-type growth) 3.33% (inactive).

Consider `Cc1ccc(OCC(=O)Nn2cnc3ccccc32)cc1`, for which the growth inhibition by setting is: under setting [1], -33.3%; (S. cerevisiae wild-type growth) -14% (inactive).

Turning to `Cc1cccc(N(CC(=O)N2CCOCC2)S(C)(=O)=O)c1`, the growth inhibition is -23.8% under setting [1] and 4.83% (inactive) (S. cerevisiae wild-type growth).

As to `Cc1[nH]n(-c2cccc(Cl)c2)c(=O)c1/C=N/n1c(C)nc2ccccc2c1=O`, the growth inhibition was 2.56% under setting [1] and 21% (inactive) (S. cerevisiae wild-type growth).

With `CC(=O)Nc1ccccc1OC(=O)N1CCOCC1`, the growth inhibition was 2.94% under setting [1] and 27.7% (inactive) (S. cerevisiae wild-type growth).

As to `CCn1c(-c2ccoc2C)n[nH]c1=S`, the growth inhibition is 22.8% under setting [1] and 21.4% (inactive) (S. cerevisiae wild-type growth).

`COc1ccc(S(=O)(=O)NCc2ccc(C(=O)N(C)Cc3ccco3)cc2)cc1`: the growth inhibition is, setting by setting: under setting [1], 6.06%; (S. cerevisiae wild-type growth) -4.07% (inactive).

On to `CC(C)=C1SC(N2CCN(c3cccc(C)c3)CC2)=NC1=O`, for which the growth inhibition under setting [1] was 16.2% and the growth inhibition (S. cerevisiae wild-type growth) was 11.8% (inactive).

For `CC(C)N(C(=O)COC(=O)c1ccccc1C(=O)N1CCN(c2ccc(F)cc2)CC1)C(C)C`, the growth inhibition under setting [1] was -1.35% and the growth inhibition (S. cerevisiae wild-type growth) is -10% (inactive).

As to `CCOC(=O)c1ccc(N2C(=O)CC(Sc3nc(O)c(CC)c(=O)[nH]3)C2=O)cc1` (stereo unspecified), the growth inhibition was 0% under setting [1] and -8% (inactive) (S. cerevisiae wild-type growth).

Turning to `CC(C)(C)N1CC(c2nc3ccccc3n2Cc2ccc(F)cc2)CC1=O` (stereo unspecified), the growth inhibition under setting [1] worked out at 20% and the growth inhibition (S. cerevisiae wild-type growth) is 5% (inactive).

Turning to `O=C(N/N=C/c1ccc(O)cc1)/C(=C/c1ccc([N+](=O)[O-])cc1)NC(=O)c1ccccc1`, the growth inhibition runs as follows: under setting [1], 15%; (S. cerevisiae wild-type growth) 5% (inactive).

With `CCn1nc(C)c(NC(=O)/C=C/c2ccc(OC)c(COc3ccc(Br)cc3)c2)c1C`, the growth inhibition runs as follows: under setting [1], 50%; (S. cerevisiae wild-type growth) 54.5% (active).

On to `CC(C)(C)n1nnnc1C(c1ccc(F)cc1)N1CCN(Cc2ccc3c(c2)OCO3)CC1` (stereo unspecified), for which the growth inhibition under setting [1] is -18.2% and the growth inhibition (S. cerevisiae wild-type growth) is 15% (inactive).

On to `NC(=O)c1ncc(C(F)(F)F)cc1Oc1ccc(F)cc1`, for which the growth inhibition under setting [1] is -3.33% and the growth inhibition (S. cerevisiae wild-type growth) is 19.2% (inactive).

For `CCCc1nc2sc3c(c2c(=O)n1NC(=O)CCCl)CCCC3`, the growth inhibition was 9.3% under setting [1] and -7.93% (inactive) (S. cerevisiae wild-type growth).

As for `OC(c1ccccc1)c1nccn1Cc1ccccc1` (stereo unspecified), the growth inhibition is, setting by setting: under setting [1], 6.98%; (S. cerevisiae wild-type growth) 31% (inactive).

Turning to `COc1cc(S(=O)(=O)N(Cc2cccs2)C2CC2)ccc1-n1cnnn1`, the growth inhibition runs as follows: under setting [1], -4.17%; (S. cerevisiae wild-type growth) 13% (inactive).

`O=S1(=O)C=C(SCCN2CCCC2)c2ccccc21`: the growth inhibition by setting is: under setting [1], 13.5%; (S. cerevisiae wild-type growth) 27.4% (inactive).

Regarding `CCN(c1ccccc1)S(=O)(=O)c1ccc(NC(=O)C(C)(C)C)cc1`, the growth inhibition is, setting by setting: under setting [1], 15%; (S. cerevisiae wild-type growth) -4.62% (inactive).

Consider `Cc1ccc(C2C(C#N)C(C#N)N3CCCN23)cc1` (stereo unspecified), for which the growth inhibition by setting is: under setting [1], 13%; (S. cerevisiae wild-type growth) -7.5% (inactive).

For `Cc1ccc(Cc2c(C)nc3nc(SCC(=O)NCCN4CCOCC4)nn3c2C)cc1`, the growth inhibition runs as follows: under setting [1], 0%; (S. cerevisiae wild-type growth) 3.33% (inactive).

On to `Cc1ccc(C(=O)CSc2nnc(Cn3nnc4ccccc43)n2C)cc1`, for which the growth inhibition under setting [1] was 3.7% and the growth inhibition (S. cerevisiae wild-type growth) was 16.7% (inactive).

On to `CCC1CCCCN1CCCNC(=O)C1CCC(Cn2c(=O)[nH]c3ccccc3c2=O)CC1` (stereo unspecified), for which the growth inhibition is, setting by setting: under setting [1], 15.6%; (S. cerevisiae wild-type growth) 10% (inactive).

In the case of `Cc1cc(C(=O)Nc2ccccc2N2CCOCC2)c2ccccc2n1`, the growth inhibition is, setting by setting: under setting [1], 15.2%; (S. cerevisiae wild-type growth) 28.1% (inactive).

`O=C(CN1CCSCC1)N/N=C/c1ccc(F)cc1`: the growth inhibition runs as follows: under setting [1], 17.5%; (S. cerevisiae wild-type growth) 10% (inactive).

On to `Cc1ccc(OCCCC(=O)Nc2ccc(N3CCOCC3)cc2)cc1`, for which the growth inhibition is -14.3% under setting [1] and 12.7% (inactive) (S. cerevisiae wild-type growth).

`COc1cccc2cc(C(=O)N3CCN(C(=O)c4ccccc4)CC3)c(=O)oc12`: the growth inhibition was 9.38% under setting [1] and 8.28% (inactive) (S. cerevisiae wild-type growth).

On to `O=C(CCS(=O)(=O)c1cccc2nsnc12)N1CCN(c2ccccc2F)CC1`, for which the growth inhibition is, setting by setting: under setting [1], 12.5%; (S. cerevisiae wild-type growth) 11.5% (inactive).

Turning to `Cc1ccc(S(=O)(=O)N(c2cccc(C)c2)C2CCS(=O)(=O)C2)cc1` (stereo unspecified), the growth inhibition under setting [1] was 0% and the growth inhibition (S. cerevisiae wild-type growth) was 8.71% (inactive).

`O=C1CC(Sc2ncn[nH]2)C(=O)N1c1ccccc1` (stereo unspecified): the growth inhibition is, setting by setting: under setting [1], 56.8%; (S. cerevisiae wild-type growth) 43.7% (active).

`CCOc1cc(N2CCOCC2)c(OCC)cc1NC(=O)COC(=O)[C@H](Cc1c[nH]c2ccccc12)NC(C)=O`: the growth inhibition was 6.98% under setting [1] and 26.6% (inactive) (S. cerevisiae wild-type growth).
